The nature of experiment [1]: Inhibition of Escherichia coli recombinant DNA gyrase-mediated supercoiling of relaxed pRSET A-DNA by agarose gel electrophoresis. The method, boiled down:
(§1)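 Gyrase reconstituted from purified GyrA and GyrB (1:1.4); substrate is pRSET A relaxed with wheat germ topo I. 0.5 μg DNA and drug preincubated on ice 10 min in Tris-acetate pH 7.9, KOAc, Mg acetate, DTT, 1.5 mM ATP, spermidine, BSA. Started with 2.5 nM GyrA/3.5 nM GyrB, 30°C 30 min, then SDS/EDTA stop. 1% agarose gel, ethidium stain, densitometry; % supercoiled versus no-drug control.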

Experiment [2] has as its system Nucleic Acid. The experiment in a line: Binding affinity to pGEM2 DNA assessed as DNA intercalation at 100 uM by DNA unwinding assay. The class given is nucleic-acid assay. In short, it runs like this: (§2)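 Drug-induced DNA unwinding measured with pGEM2 plasmid DNA relaxed by wheat germ DNA topoisomerase I, following a previously described method.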
For experiment [3], the target named is T1, DNA gyrase (Escherichia coli) (UniProt P0AES6+P0AES4). Nature of the experiment: Inhibition of Escherichia coli recombinant DNA gyrase assessed as enzyme-mediated supercoiling of relaxed pRSET A-DNA at 640 uM by agarose gel electrophoresis in presence of 0.01% Triton X-100. The class given is protein-complex assay. Further details: scale not given: the % may be the effect or the level left. The method, boiled down:
(§3)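 GyrA and GyrB, expressed in E. coli XL1-Blue and purified, reconstituted 1:1.4 (2.5 nM GyrA, 3.5 nM GyrB). Substrate was 0.5 μg relaxed pRSET A DNA (topoisomerase I-relaxed). Buffer: 25 mM Tris-acetate pH 7.9, 20 mM K acetate, 10 mM Mg acetate, 2 mM DTT, 1.5 mM ATP, 5 mM spermidine, 50 μg/ml BSA. Drug preincubated 10 min on ice; reaction 30 min at 30°C. Run on 1% agarose 20 h, stained with ethidium bromide, bands quantitated. % supercoiled DNA expressed relative to no-drug control.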

Experiment [4] has as its system Nucleic Acid. The experiment in a line: Binding affinity to pGEM2 DNA assessed as DNA intercalation at 640 uM by DNA unwinding assay. The class given is nucleic-acid assay.
In experiment [5] the test system is Escherichia coli. The experiment in a line: Antibacterial activity against Escherichia coli XL1-Blue assessed as growth inhibition at 21 uM after 60 mins. The format is functional, organism-based. The method, boiled down: (§4)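 Log-phase E. coli XL1-Blue (overnight LB cultures at 37°C diluted to OD595 0.05 in fresh LB, shaken at 37°C until log phase) transferred into flasks containing filter-sterilized drug at various concentrations. Shaking growth continued at 37°C. Growth followed by culture absorbance at OD595 over time.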

For experiment [6], the system named is Escherichia coli. The experiment in a line: Antibacterial activity against Escherichia coli XL1-Blue assessed as growth inhibition at 64 uM after 30 mins. The format is functional, organism-based. The method, boiled down: as §4
For experiment [7], the system named is Nucleic Acid. The experiment in a line: Binding affinity to pGEM2 DNA assessed as DNA intercalation at 1600 uM by DNA unwinding assay. The format is nucleic-acid assay. In short, it runs like this: as §2
Experiment [8] deals with Escherichia coli. The experiment in a line: Inhibition of Escherichia coli recombinant DNA gyrase-mediated supercoiling activity of relaxed pRSET A-DNA at 192 uM by agarose gel electrophoresis. The arrangement: scale not given: the % may be the effect or the level left. The method, boiled down:
as §3

Experiment [9] can be described thus: Inhibition of Escherichia coli DNA gyrase B ATPase activity by spectrophotometry. In short, it runs like this:
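DNA-independent ATPase of purified E. coli GyrB (40 nM) with 2 mM ATP. ATP hydrolysis coupled to NADH oxidation and read spectrophotometrically. Ki calculated from Ki(app) as Ki = Ki(app)/(1 + [ATP]/Km), taking Km 0.3 mM for E. coli gyrase ATPase.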

Experiment [10] addresses T1, DNA gyrase (Escherichia coli). The experiment in a line: Inhibition of Escherichia coli recombinant DNA gyrase assessed as enzyme-mediated supercoiling of relaxed pRSET A-DNA at 640 uM by agarose gel electrophoresis. Further details: scale not given: the % may be the effect or the level left. The class given is protein-complex assay. In short, it runs like this: as §3

The test system of experiment [11] is Escherichia coli. Nature of the experiment: Antibacterial activity against Escherichia coli XL1-Blue assessed as complete inhibition at 192 uM with in 30 mins. The class given is functional, organism-based. The method, boiled down:
as §4

Experiment [12] relates to Nucleic Acid. The experiment in a line: Binding affinity to pGEM2 DNA assessed as DNA intercalation at 1.6 mM by DNA unwinding assay.
Experiment [13] has as its system Escherichia coli. Nature of the experiment: Inhibition of Escherichia coli DNA gyrase B ATPase activity up to 1.5 mM by spectrophotometry. In short, it runs like this:
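DNA-independent ATPase of purified E. coli GyrB (40 nM) with 2 mM ATP, read spectrophotometrically by coupling ATP hydrolysis to NADH oxidation. Ki calculated as Ki(app)/(1 + [ATP]/Km), with Km 0.3 mM for E. coli gyrase ATPase.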

The target of experiment [14] is T1, DNA gyrase (Escherichia coli). The experiment in a line: Inhibition of Escherichia coli recombinant DNA gyrase assessed as enzyme-mediated supercoiling of relaxed pRSET A-DNA at 170 uM by agarose gel electrophoresis. The format is protein-complex assay. The arrangement: scale not given: the % may be the effect or the level left. The method, boiled down:
as §1

The target is the same in experiment [15]. The experiment in a line: Inhibition of Escherichia coli recombinant DNA gyrase assessed as enzyme-mediated supercoiling of relaxed pRSET A-DNA at 170 uM by agarose gel electrophoresis in presence of 0.01% Triton X-100. The class given is protein-complex assay. The arrangement: scale not given: the % may be the effect or the level left. The method, boiled down: as §1

The target is the same in experiment [16]. Nature of the experiment: Inhibition of Escherichia coli recombinant DNA gyrase assessed as enzyme-mediated supercoiling of relaxed pRSET A-DNA at 170 uM by agarose gel electrophoresis in presence of 0.025% Triton X-100. The class given is protein-complex assay. Further details: scale not given: the % may be the effect or the level left. The method, boiled down: as §1

The test system of experiment [17] is Nucleic Acid. Nature of the experiment: Binding affinity to pGEM2 DNA assessed as DNA intercalation at >=50 uM by DNA unwinding assay. The format is nucleic-acid assay. In short, it runs like this: as §2

Activity calls are given as the source filed them. The rule behind the calls is not given here. Some results are limits rather than exact numbers.

`O=c1[nH]nc(-c2cc(-c3ccccc3)nc3ccccc23)o1`: the IC50 (commonly the midpoint of a concentration-inhibition curve) in [1] is 72 µM. The result with Nucleic Acid [2] was inactive.
On to `O=NNc1cnc(O)nc1O`, for which the results for the Activity (in [3]; in the experiment on Escherichia coli [8]; in experiment [10]) were 17%, greater than 30% and 10%, respectively. The outcome in the experiment on Nucleic Acid [4] and in the experiment with Nucleic Acid [7] was inactive. In addition, the IC50 in experiment [1] turned out to be 338 µM. The outcome in the experiment with Escherichia coli [5], in the experiment on Escherichia coli [6] and with Escherichia coli [11] was Active. Also, the Ki (as a rule, the dissociation constant of the complex between target and ligand, obtained from inhibition or displacement) in experiment [9] amounted to 149 µM.
With `CO[C@@H]1[C@@H](OC(=O)c2ccc(C)[nH]2)[C@@H](O)[C@@H](Oc2ccc3c(O)c(NC(=O)c4c[nH]c(C(=O)Nc5c(O)c6ccc(O[C@H]7OC(C)(C)[C@H](OC)[C@@H](OC(=O)c8ccc(C)[nH]8)[C@H]7O)c(C)c6oc5=O)c4C)c(=O)oc3c2C)OC1(C)C` [COUMERMYCIN], in [1], the IC50 amounted to 0.04 µM.
Still for that read-out and setting: the same measure for `O=C(O)c1cn(C2CC2)c2cc(N3CCNCC3)c(F)cc2c1=O` [CIPROFLOXACIN]: 1.2 µM.
In the case of `NC(=O)c1[nH]cnc1N`, the outcome with Nucleic Acid [12], with Nucleic Acid [7] and with Escherichia coli [13] was inactive. The IC50 in [1] came out at 814 µM.
As for `O=c1ccc2nccc3c4ccccc4n1c23` [CANTHIN-6-ONE], the Activity in experiment [14] came out at 7%; in experiment [15] it was 13%; in experiment [16], 12%. Besides, the IC50 in [1] stood at 50 µM. Moreover, the result with Nucleic Acid [17] was Active.
For `O=Cc1c[nH]nn1`, the IC50 in [1] came out at 737 µM. For the same compound, the result in the experiment on Nucleic Acid [7] was inactive.

For the origin of these results see ChEMBL document CHEMBL1152821, “Discovery of novel DNA gyrase inhibitors by high-throughput virtual screening” (Antimicrob Agents Chemother, 2007).
